Like-named read-outs stand apart in the source and are kept apart here.

Assay [1] concerns A549 cells. The assay is described as follows: cells. The assay is classed as cell-based, human. The following applies: mean of triplicate; for IC50 (%inhibition ± SD) A549: Table 3.
The test system of a further assay is PC-3 cells. The assay is classed as cell-based, human. The following applies: Table 3; MTT; mean of triplicate.
Another assay deals with HepG2 cells. The assay is classed as cell-based, human. The conditions noted are these: Table 3; MTT; mean of triplicate.
In a further assay the test system is NRK-52E cells. The assay is classed as cell-based. The following applies: Table 3; normal rat kidney cell line; MTT.
Assay [2] concerns A549 cells. The assay is described as follows: Cell cycle analysis by PI flow cytometry. The conditions noted are these: 24 h. The assay is classed as cell-based, human. In outline: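 A549 cells were treated for 24 h with test compound at 0, 4 or 8 µM, with 0.1% DMSO as control. Cells were collected and washed twice in cold PBS, then fixed in cold 70% ethanol overnight at 4 °C. They were treated with 1 mg/mL RNase A for 30 min at 37 °C, stained with PI for 30 min at 4 °C in the dark, and analysed by flow cytometry.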
Background: Flow cytometry measures light scatter and fluorescence of single cells or particles in a stream.

Where [3] appears, read: Homo sapiens, A549, read-out: IC50 A549, MTT.

As for `O=C(CN1C(=O)/C(=C/c2cccc(F)c2)SC1=S)Nc1ccccc1` [I7, (Z)-2–(5-(3-fluorobenzylidene)-4-oxo-2-thioxothiazolidin-3-yl)-N-phenylacetamide], the IC50 (commonly the concentration needed to halve the response being measured) with A549 cells [1] (setting [3]) was determined as 29.6 ± 3.72 µM.
As for `COc1cccc(NC(=O)CN2C(=O)/C(=C/c3ccco3)SC2=S)c1` [I33, (Z)-2–(5-(furan-2-ylmethylene)-4-oxo-2-thioxothiazolidin-3-yl)-N-(3-methoxyphenyl)acetamide], the IC50 in the assay with A549 cells [1] (setting [3]) was determined as 46.5 ± 7.31 µM.
With “(Z)-2-(5-(2-hydroxy-3-methoxybenzylidene)-4-oxo-2-thioxothiazolidin-3-yl)-N-phenylacetamide [I22]”, the half-maximal inhibitory concentration (IC50) in the assay with A549 cells [1] (read-out: IC50 A549, MTT) was found to be 84.9 ± 9 µM.
Turning to `O=C(CN1C(=O)/C(=C/c2ccc(C(F)(F)F)cc2)SC1=S)Nc1ccccc1` [I13, (Z)-2-(4-oxo-2-thioxo-5-(4-(trifluoromethyl)benzylidene)thiazolidin-3-yl)-N-phenylacetamide], the IC50 in the assay with A549 cells [1] (setting [3]) was found to be 20.1 ± 3.13 µM.
In the case of `O=C(CN1C(=O)/C(=C/c2ccccc2F)SC1=S)Nc1ccccc1` [I2, (Z)-2–(5-(2-fluorobenzylidene)-4-oxo-2-thioxothiazolidin-3-yl)-N-phenylacetamide], the IC50 with A549 cells [1] (read-out: IC50 A549, MTT) is 22.7 ± 5.45 µM.
For the compound `COc1cccc(NC(=O)CN2C(=O)/C(=C/c3ccccc3)SC2=S)c1` [I30, (Z)-2-(5-benzylidene-4-oxo-2-thioxothiazolidin-3-yl)-N-(3-methoxyphenyl)acetamide], the IC50 in the assay on A549 cells [1] (setting [3]) amounted to 22.1 ± 3.41 µM.
`COc1cccc(NC(=O)CN2C(=O)/C(=C/c3cccs3)SC2=S)c1` [I34, (Z)-N-(3-methoxyphenyl)-2–(4-oxo-5-(thiophen-2-ylmethylene)-2-thioxothiazolidin-3-yl)acetamide]: the IC50 in the assay on A549 cells [1] (setting [3]) was 17.8 ± 3.75 µM.
In the case of `O=C(CN1C(=O)/C(=C/c2cccc([N+](=O)[O-])c2)SC1=S)Nc1ccccc1` [I6, (Z)-2–(5-(3-nitrobenzylidene)-4-oxo-2-thioxothiazolidin-3-yl)-N-phenylacetamide], in the assay with A549 cells [1] (setting [3]), the IC50 was found to be 22.9 ± 2.07 µM.
Regarding `O=C(CN1C(=O)/C(=C/c2ccc[nH]2)SC1=S)Nc1ccccc1` [I26, (Z)-2-(5-((1H-pyrrol-2-yl)methylene)-4-oxo-2-thioxothiazolidin-3-yl)-N-phenylacetamide], in the assay on A549 cells [1] (setting [3]), the IC50 was 20 ± 4.25 µM.
Consider `O=C(CN1C(=O)/C(=C/c2ccccn2)SC1=S)Nc1ccccc1` [I28, (Z)-2-(4-oxo-5-(pyridin-2-ylmethylene)-2-thioxothiazolidin-3-yl)-N-phenylacetamide], for which the IC50 in the assay with A549 cells [1] (setting [3]) came out at 17.3 ± 3.9 µM.
On to `O=C(CN1C(=O)/C(=C/c2cccs2)SC1=S)Nc1ccccc1` [I25, (Z)-2–(4-oxo-5-(thiophen-2-ylmethylene)-2-thioxothiazolidin-3-yl)-N-phenylacetamide], for which the IC50 in the assay with A549 cells [1] (setting [3]) is 16 ± 3.46 µM.
Take “(Z)-2-(5-(4-(dimethylamino)benzylidene)-4-oxo-2-thioxothiazolidin-3-yl)-N-phenylacetamide [I20]”: the “IC50 (%inhibition ± SD) A549” value in the assay with A549 cells [1] (MTT) came out at 7.00 ± 1.06%. Besides, in the assay on A549 cells [1] (read-out: IC50 A549, MTT), the IC50 is 7 ± 1.06 µM. The “IC50 (%inhibition ± SD) PC-3” value in the assay on PC-3 cells was 19.9 ± 5.56%. In addition, the “IC50 (%inhibition ± SD) HepG2” value with HepG2 cells worked out at 20.3 ± 2.93%. In addition, in the assay on NRK-52E cells, the “IC50 (%inhibition ± SD) NRK-52E” value is 14.7 ± 1.58%. Moreover, the “percentage of cells in G2/M” value in the assay with A549 cells [2] (A549, 4 µM) was found to be 10.92%; with A549 cells [2] (A549, 8 µM), 15.45%.
On to `O=C(CN1C(=O)/C(=C/c2ccc(O)cc2)SC1=S)Nc1ccccc1` [I16, (Z)-2-(5-(4-hydroxybenzylidene)-4-oxo-2-thioxothiazolidin-3-yl)-N-phenylacetamide], for which, in the assay on A549 cells [1] (setting [3]), the IC50 was 16.8 ± 3.66 µM.
Turning to `CC(C)c1ccc(/C=C2\SC(=S)N(CC(=O)Nc3ccccc3)C2=O)cc1` [I17, (Z)-2-(5-(4-isopropylbenzylidene)-4-oxo-2-thioxothiazolidin-3-yl)-N-phenylacetamide], the IC50 in the assay on A549 cells [1] (setting [3]) was found to be 20.7 ± 3.33 µM.
Consider `O=C(CN1C(=O)/C(=C/c2ccncc2)SC1=S)Nc1ccccc1` [I29, (Z)-2-(4-oxo-5-(pyridin-4-ylmethylene)-2-thioxothiazolidin-3-yl)-N-phenylacetamide], for which the IC50 with A549 cells [1] (setting [3]) was found to be 26.4 ± 8 µM.
Consider `CCOc1ccc(/C=C2\SC(=S)N(CC(=O)Nc3ccccc3)C2=O)cc1` [I19, (Z)-2-(5-(4-ethoxybenzylidene)-4-oxo-2-thioxothiazolidin-3-yl)-N-phenylacetamide], for which the “IC50 (%inhibition ± SD) PC-3” value in the assay with PC-3 cells is recorded as 18.1 ± 3.68%. The “IC50 (%inhibition ± SD) HepG2” value in the assay with HepG2 cells is 18.8 ± 5.40%. Also, the “IC50 (%inhibition ± SD) NRK-52E” value in the assay on NRK-52E cells worked out at 11.0 ± 3.10%.
As for `O=C(CN1C(=O)/C(=C/c2ccc([N+](=O)[O-])cc2)SC1=S)Nc1ccccc1` [I12, (Z)-2–(5-(4-nitrobenzylidene)-4-oxo-2-thioxothiazolidin-3-yl)-N-phenylacetamide], the IC50 in the assay on A549 cells [1] (setting [3]) is 23.6 ± 3 µM.
Take `O=C(CN1C(=O)/C(=C/c2ccccc2)SC1=S)Nc1ccccc1` [I1, (Z)-2–(5-benzylidene-4-oxo-2-thioxothiazolidin-3-yl)-N-phenylacetamide]: the IC50 with A549 cells [1] (setting [3]) is 11.3 ± 1.5 µM. In addition, in the assay with A549 cells [1] (MTT), the “IC50 (%inhibition ± SD) A549” value is given as 11.3 ± 1.50%. Also, the “IC50 (%inhibition ± SD) PC-3” value in the assay with PC-3 cells worked out at 21.7 ± 2.89%. The “IC50 (%inhibition ± SD) HepG2” value with HepG2 cells was 24.7 ± 8.91%. In addition, the “IC50 (%inhibition ± SD) NRK-52E” value in the assay with NRK-52E cells is recorded as 13.1 ± 3.58%.
For “(Z)-2-(5-(cyclohex-2-en-1-ylmethylene)-4-oxo-2-thioxothiazolidin-3-yl)-N-phenylacetamide [I27]”, the IC50 in the assay with A549 cells [1] (read-out: IC50 A549, MTT) was found to be 51.3 ± 9.09 µM.
Turning to `O=C(CN1C(=O)/C(=C/c2cccc(O)c2)SC1=S)Nc1ccccc1` [I10, (Z)-2–(5-(3-hydroxybenzylidene)-4-oxo-2-thioxothiazolidin-3-yl)-N-phenylacetamide], the IC50 with A549 cells [1] (setting [3]) worked out at 42.8 ± 6.5 µM.
Turning to `O=C(CN1C(=O)/C(=C/c2cccc(Cl)c2)SC1=S)Nc1ccccc1` [I8, (Z)-2–(5-(3-chlorobenzylidene)-4-oxo-2-thioxothiazolidin-3-yl)-N-phenylacetamide], the IC50 in the assay with A549 cells [1] (setting [3]) worked out at 31 ± 2.21 µM.
As for `COc1cccc(NC(=O)CN2C(=O)/C(=C/C3CC3)SC2=S)c1` [I32, (Z)-2–(5-(cyclopropylmethylene)-4-oxo-2-thioxothiazolidin-3-yl)-N-(3-methoxyphenyl)acetamide], the IC50 in the assay on A549 cells [1] (setting [3]) was 39.1 ± 5.62 µM.
On to `O=C(CN1C(=O)/C(=C/c2ccc(F)cc2)SC1=S)Nc1ccccc1` [I14, (Z)-2–(5-(4-fluorobenzylidene)-4-oxo-2-thioxothiazolidin-3-yl)-N-phenylacetamide], for which, in the assay on A549 cells [1] (setting [3]), the IC50 amounted to 18.8 ± 3.31 µM.
With `COc1ccccc1/C=C1\SC(=S)N(CC(=O)Nc2ccccc2)C1=O` [I5, (Z)-2–(5-(2-methoxybenzylidene)-4-oxo-2-thioxothiazolidin-3-yl)-N-phenylacetamide], the IC50 with A549 cells [1] (setting [3]) stood at 13.4 ± 5.03 µM. The “IC50 (%inhibition ± SD) A549” value with A549 cells [1] (MTT) worked out at 13.4 ± 5.03%. Besides, in the assay on HepG2 cells, the “IC50 (%inhibition ± SD) HepG2” value is recorded as 36.4 ± 8.00%. Moreover, the “IC50 (%inhibition ± SD) NRK-52E” value in the assay with NRK-52E cells amounted to 17.4 ± 4.57%.
Regarding `O=C(CN1C(=O)/C(=C/c2ccc(Cl)cc2Cl)SC1=S)Nc1ccccc1` [I21, (Z)-2-(5-(2,4-dichlorobenzylidene)-4-oxo-2-thioxothiazolidin-3-yl)-N-phenylacetamide], the IC50 with A549 cells [1] (setting [3]) amounted to 36.9 ± 1.36 µM.
Take `O=C(CN1C(=O)/C(=C/c2ccc(Cl)cc2)SC1=S)Nc1ccccc1` [I15, (Z)-2–(5-(4-chlorobenzylidene)-4-oxo-2-thioxothiazolidin-3-yl)-N-phenylacetamide]: the “IC50 (%inhibition ± SD) PC-3” value in the assay with PC-3 cells is 17.6 ± 2.51%. Moreover, the “IC50 (%inhibition ± SD) HepG2” value in the assay with HepG2 cells is given as 20.6 ± 5.19%. Moreover, the “IC50 (%inhibition ± SD) NRK-52E” value in the assay on NRK-52E cells was 15.1 ± 2.45%.
With `O=C(CN1C(=O)/C(=C/C2CC2)SC1=S)Nc1ccccc1` [I23, (Z)-2-(5-(cyclopropylmethylene)-4-oxo-2-thioxothiazolidin-3-yl)-N-phenylacetamide], the IC50 with A549 cells [1] (setting [3]) is 15.7 ± 0.98 µM.
For the compound `O=C(CN1C(=O)/C(=C/c2ccccc2O)SC1=S)Nc1ccccc1` [I4, (Z)-2–(5-(2-hydroxybenzylidene)-4-oxo-2-thioxothiazolidin-3-yl)-N-phenylacetamide], in the assay with A549 cells [1] (setting [3]), the half-maximal inhibitory concentration (IC50) turned out to be 15.8 ± 3.03 µM.
In the case of `O=C(CN1C(=O)/C(=C/c2ccco2)SC1=S)Nc1ccccc1` [I24, (Z)-2-(5-(furan-2-ylmethylene)-4-oxo-2-thioxothiazolidin-3-yl)-N-phenylacetamide], the “IC50 (%inhibition ± SD) PC-3” value in the assay with PC-3 cells came to 25.1 ± 3.39%. For the same compound, the “IC50 (%inhibition ± SD) NRK-52E” value in the assay with NRK-52E cells amounted to 20.1 ± 2.12%.

The values are drawn from publication PMC8451688 (Journal of Enzyme Inhibition and Medicinal Chemistry, 2021).
